Data from ChEMBL document CHEMBL1137229, “Structural characterization and pharmacology of a potent (Cys101-Cys119, Cys110-Cys117) bicyclic agouti-related protein (AGRP) melanocortin receptor antagonist” (J Med Chem, 2004).
Bridge positions count the residues as written; N and C are the ends. Peptide text beside a SMILES is read from it.

What was measured:
[1] = biological target: T1, Melanocortin receptor 4 (Mus musculus, UniProt P56450); assay: Displacement of [125I]-hAGRP(87-132) from mouse Melanocortin 4 Receptor
T1 sequence (P56450 whole entry): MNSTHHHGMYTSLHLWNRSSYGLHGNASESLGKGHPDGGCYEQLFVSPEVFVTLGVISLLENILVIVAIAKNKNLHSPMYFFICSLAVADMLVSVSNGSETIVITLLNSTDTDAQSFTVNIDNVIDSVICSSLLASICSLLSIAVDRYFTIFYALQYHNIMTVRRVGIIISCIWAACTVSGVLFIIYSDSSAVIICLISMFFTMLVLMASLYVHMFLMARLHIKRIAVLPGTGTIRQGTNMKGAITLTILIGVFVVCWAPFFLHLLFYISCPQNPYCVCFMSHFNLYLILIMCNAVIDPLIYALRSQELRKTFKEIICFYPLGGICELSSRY
Method in brief: (§1)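 Whole HEK-293 cells stably expressing mouse receptor, plated a day before at 0.1–0.3 × 10^6 cells/well. Chloramine-T-iodinated [125I]hAGRP(87–132) at 100000 cpm/well displaced by ligand. Nonspecific binding defined with 10^-6 M hAGRP(87–132). IC50 from nonlinear least-squares fit, or percent specific binding displaced at 10 μM. Duplicate points, at least two independent experiments, SD reported.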

[2] = biological target: T1, Melanocortin receptor 4; assay: Antagonistic activity against mouse Melanocortin 4 Receptor; format: functional; settings: read-out: pA2 (converted)
Method in brief: (§2)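 Same HEK-293 CRE/β-galactosidase cAMP reporter system as the agonist assay, with a 6 h stimulation in IBMX-containing medium and normalization to protein and forskolin. Antagonism measured as the dose-dependent shift of the MTII agonist response, ligand up to 10 μM. pA2 derived by Schild analysis. Mean ± SEM of at least three independent experiments.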

[3] = biological target: Melanocyte-stimulating hormone receptor (Mus musculus, UniProt Q01727); assay: Agonistic activity against mouse Melanocortin 1 Receptor; format: functional
Chain of Melanocyte-stimulating hormone receptor (Q01727 whole entry): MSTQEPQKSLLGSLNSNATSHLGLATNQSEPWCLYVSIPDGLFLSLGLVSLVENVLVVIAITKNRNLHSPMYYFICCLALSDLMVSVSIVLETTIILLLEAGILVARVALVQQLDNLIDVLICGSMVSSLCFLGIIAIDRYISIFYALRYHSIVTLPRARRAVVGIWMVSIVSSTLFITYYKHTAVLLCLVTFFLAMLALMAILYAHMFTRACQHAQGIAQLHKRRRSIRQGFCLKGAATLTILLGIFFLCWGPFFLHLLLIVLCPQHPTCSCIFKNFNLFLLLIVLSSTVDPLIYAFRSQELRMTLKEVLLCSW
Method in brief: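 HEK-293 cells stably expressing the receptor (G418 selection), transiently transfected with a CRE/β-galactosidase reporter. Lysates read with ONPG at OD405 and normalized to protein content and forskolin (10^-4 M) response. EC50 from nonlinear least-squares fit, at least three independent experiments.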

[4] = biological target: T2, Melanocortin receptor 3 (Mus musculus, UniProt P33033); assay: Displacement of [125I]-hAGRP(87-132) from mouse Melanocortin 3 Receptor; method in brief: as §1
T2 sequence (P33033 whole entry): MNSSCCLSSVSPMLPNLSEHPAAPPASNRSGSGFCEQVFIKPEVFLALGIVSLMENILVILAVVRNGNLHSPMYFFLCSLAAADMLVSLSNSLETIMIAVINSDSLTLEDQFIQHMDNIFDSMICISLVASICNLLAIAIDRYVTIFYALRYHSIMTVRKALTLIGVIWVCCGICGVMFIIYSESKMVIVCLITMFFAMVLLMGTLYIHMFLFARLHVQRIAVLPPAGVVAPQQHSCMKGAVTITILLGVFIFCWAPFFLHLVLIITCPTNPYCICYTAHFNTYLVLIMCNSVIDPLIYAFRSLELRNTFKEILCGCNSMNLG

[5] = biological target: T2, Melanocortin receptor 3; assay: Antagonistic activity against mouse Melanocortin 3 Receptor; format: functional; settings: read-out: pA2 (converted); method in brief: as §2

IC50 [1]	Kb [2]	EC50 [3]	IC50 [4]	Kb [5]	SMILES
10 nM	31.6 nM	1.46 µM			CC[C@@H]1NC(=O)[C@H]([C@@H](C)O)NC(=O)[C@H](C)NC(=O)[C@H](CC)NC(=O)[C@@H]2CCCN2C(=O)[C@H](CC(=O)O)NC(=O)[C@H](CC)NC(=O)[C@@H](N)CSSC[C@@H](C(=O)N[C@@H](CCCN=C(N)N)C(=O)N[C@@H](CCCCN)C(=O)N[C@@H](CC(C)C)C(=O)O)NC(=O)[C@H](Cc2ccc(O)cc2)NC(=O)[C@@H]2CSSC[C@H](NC(=O)[C@H](Cc3ccc(O)cc3)NC1=O)C(=O)N[C@@H](CCCN=C(N)N)C(=O)N[C@@H](Cc1ccccc1)C(=O)N[C@@H](Cc1ccccc1)C(=O)N[C@@H](CC(N)=O)C(=O)N[C@@H](C)C(=O)N[C@@H](Cc1ccccc1)C(=O)N2
			0.14 µM	158 nM	CC[C@@H]1NC(=O)[C@H](N)CSSC[C@@H](C(=O)N[C@@H](CCCN=C(N)N)C(=O)N[C@@H](CCCCN)C(=O)N[C@@H](CC(C)C)C(=O)O)NC(=O)[C@H](Cc2ccc(O)cc2)NC(=O)[C@H]2CSSC[C@H](NC(=O)[C@@H](Cc3ccc(O)cc3)NC(=O)[C@H](CC)NC(=O)[C@H]([C@@H](C)O)NC(=O)[C@@H](C)NC(=O)[C@H](CC)NC(=O)[C@@H]3CCCN3C(=O)[C@@H](CC(=O)O)NC1=O)C(=O)N[C@H](CCCN=C(N)N)C(=O)N[C@@H](Cc1ccccc1)C(=O)N[C@H](Cc1ccccc1)C(=O)N[C@@H](CC(N)=O)C(=O)N[C@H](C)C(=O)N[C@@H](Cc1ccccc1)C(=O)N2
275 nM	158 nM	5.12 µM	11.7 µM		C[C@@H]1NC(=O)[C@H](CC(N)=O)NC(=O)[C@H](Cc2ccccc2)NC(=O)[C@H](Cc2ccccc2)NC(=O)[C@H](CCCNC(=N)N)NC(=O)[C@@H](NC(=O)[C@@H](N)Cc2ccc(O)cc2)CSSC[C@@H](C(=O)N[C@@H](Cc2ccc(O)cc2)C(N)=O)NC(=O)[C@H](Cc2ccccc2)NC1=O (H-YCRFFNAFCY-NH2; disulfide 2-9)
